Compounds with a hit are over-represented: about 2.8% of the library has one in this group of screens.
PAFAH1B3 inh – blocks human PAF acetylhydrolase 1B catalytic subunit 3. Q15102. recombinant PAFAH1B3, FP-rhodamine probe, fluorescence polarization. inhibition, % at 3.39 µM. 340,000 tested, 0.28% active;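 active = inhibition above the screen-wide average of all tested compounds plus 3 SD, cut at about 25% in these data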;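 note: 0% = enzyme with DMSO only and 100% = wells lacking PAFAH1B3 protein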
Target sequence (Q15102 whole entry, looked up): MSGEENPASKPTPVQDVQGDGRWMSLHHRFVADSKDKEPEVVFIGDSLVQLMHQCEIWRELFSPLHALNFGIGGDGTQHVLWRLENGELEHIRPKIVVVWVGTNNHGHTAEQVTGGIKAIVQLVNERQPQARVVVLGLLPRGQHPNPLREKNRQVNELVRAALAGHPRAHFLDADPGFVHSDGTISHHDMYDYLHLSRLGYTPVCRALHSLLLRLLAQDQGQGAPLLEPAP
ABHD4 inh – inhibits mouse alpha/beta hydrolase domain 4; purified mABHD4, FP-Rh probe fluorescence polarization; 370,000 tested, 0.54% active; inhibition, % at 8.92 µM; AID 720543; Q8VD66;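 active = inhibition exceeding the mean over every tested compound plus 3 SD, cut at about 30% in these data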;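 note: 0% = plate median of compound wells and 100% = S159A mutant with DMSO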
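Material: mouse ABHD4 enzyme, wild type; Benchmarks: S159A mutant high control, sample median low control; Buffer or medium: HEPES pH 7.0, NaCl, Pluronic buffer; Signal: fluorescence polarization; Read-out: percent inhibition of probe binding, normalized to plate controls; Timing: pre-incubation 45 min, probe exposure 60 min, at 25 °C; Dosing: 8.92 µM, single dose.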
PAFAH1B2 FP inh – PAFAH1B2 (human) inhibition. P68402. recombinant PAFAH1B2, FP-rhodamine activity probe, fluorescence polarization. inhibition, % at 3.39 µM. 340,000 tested, 1.2% active. AID 492953;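 active = inhibition above the mean of all tested compounds plus 3 SD, cut at about 24% in these data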;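 note: 0% = enzyme with DMSO and 100% = wells lacking PAFAH1B2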
Target sequence (P68402 whole entry, looked up): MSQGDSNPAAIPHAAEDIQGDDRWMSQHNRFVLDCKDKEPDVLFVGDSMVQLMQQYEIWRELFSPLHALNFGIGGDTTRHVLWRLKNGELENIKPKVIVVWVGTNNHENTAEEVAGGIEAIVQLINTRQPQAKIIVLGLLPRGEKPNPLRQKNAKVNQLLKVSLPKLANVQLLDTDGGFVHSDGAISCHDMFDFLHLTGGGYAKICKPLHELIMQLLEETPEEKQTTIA
PAFAH2 inh – PAFAH2 (human) inhibition | Q99487 | recombinant PAFAH2, FP-rhodamine activity probe, fluorescence polarization | inhibition, % at 3.39 µM | 340,000 tested, 0.99% active;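 active = inhibition above the mean over all tested compounds plus 3 SD, cut at about 30% in these data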;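 note: inhibitors block probe labeling of enzyme so polarization drops; 0% = enzyme with DMSO and 100% = wells lacking PAFAH2 protein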
HTRA1 inh – blocks human HTRA1 serine peptidase; 340,000 tested, 0.5% active; inhibition, % at 5.96 µM; AID 504803; Q92743; recombinant HTRA1, FP-rhodamine activity-based probe, fluorescence polarization; in the data active = inhibition above about 36%;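 note: 0% = enzyme with DMSO and 100% = wells lacking enzyme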
pPAFAH inh – inhibitors of human plasma PAF acetylhydrolase (pPAFAH) | 330,000 tested, 1.5% active | Q13093 | recombinant pPAFAH, FP-rhodamine probe fluorescence polarization | inhibition, % at 3.39 µM;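 active = inhibition above the mean inhibition across the screen plus 3 SD, cut at about 25% in these data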;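 note: inhibitors block binding of the rhodamine activity-based probe so polarization drops; 0% = enzyme with DMSO and 100% = wells lacking pPAFAH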
Active calls of the source: *; x = no result given.

SMILES | PAFAH1B3 inh | ABHD4 inh | PAFAH1B2 FP inh | PAFAH2 inh | HTRA1 inh | pPAFAH inh
Cc1ccc(C)c(NC(=O)COc2coc(CN3CCc4ccccc43)cc2=O)c1 | 5.7 | 3.3 | 1.4 | -1.3 | 0.1 | 7.2
CCn1cnc2cc(NCc3ccc(OC)cc3)ccc21 | 5.8 | 6.5 | 8.1 | -4.2 | -0.1 | 0.0
COc1cccc(CNC(=O)CN2CCCc3ccccc32)c1OC | x | 4.2 | x | x | x | x
O=C(NCC(c1ccco1)N1CCCC1)c1ccc(S(=O)(=O)Nc2ccc(F)cc2)cc1 (stereo not drawn) | 8.4 | -6.8 | 3.7 | 1.8 | -6.2 | 28.5*
COc1cccc(NC(=O)C2CCCN2C(=O)Nc2ccc(Cl)cc2)c1 (stereo not drawn) | x | 0.0 | x | x | x | x
Cc1cccc(C)c1OCC(=O)N/N=C/c1cc2c(cc1[N+](=O)[O-])OCO2 | 10.0 | 1.1 | 3.9 | 8.5 | 2.0 | 6.1
CC(=O)N(/N=C1\Sc2ccccc2C1=O)c1ccc(C)cc1C | 22.4 | -3.3 | 1.1 | -5.1 | -8.7 | 22.3
COc1ccccc1N1CSC2=C(C#N)C(c3ccc(SC)cc3)CC(=O)N2C1 (stereo not drawn) | 3.7 | 31.2* | 4.0 | 7.3 | 1.0 | 17.4
COc1cc(/C=C2\CCCc3c2nc2ccccc2c3C(=O)O)cc([N+](=O)[O-])c1O | 16.3 | 29.1 | 1.5 | 24.9 | 5.7 | 32.3*
CCOc1cccc(=O)c2c(C)n(Cc3ccco3)c(C)c12 | 0.7 | 22.4 | 5.1 | 14.7 | 27.7 | 33.2*
Cc1ccc(NC(=O)OC2CC3CC2[C@H]2CCCCN2C3)cc1C (stereo partly drawn) | x | -0.8 | x | x | x | x
O=C(O/N=C1/CCCc2occc21)c1ccccc1 | 5.2 | 2.2 | -1.0 | 18.2 | -1.3 | 5.6
CCc1ccc(-c2nc(CSCC(=O)N3CCN(c4ccccn4)CC3)c(C)o2)cc1 | 3.0 | 0.1 | 44.2* | -1.4 | -7.4 | 7.8
CCN1C(=O)c2cccc3c(S(=O)(=O)Nc4ccccc4)ccc1c23 | -1.6 | x | 1.9 | 10.7 | -6.6 | 25.4*
O=C(CCN1C(=O)/C(=C/c2ccccc2)SC1=S)N[C@@H](CO)Cc1ccccc1 | 3.5 | -9.1 | 42.7* | -4.8 | -17.1 | 1.4
COc1ccccc1NC(=O)C(=O)NNS(=O)(=O)c1ccc2ccccc2c1 | 11.2 | 2.1 | 33.7* | -1.2 | -9.5 | 6.9
Cc1nn2c3c(cnc2c1-c1ccccc1)C(=O)CCC3 | 8.2 | 1.6 | 2.9 | -4.2 | 6.4 | -5.5
COC(=O)[C@]12C[C@H](CC(=O)N3CCOCC3)C(=O)N(CCC3=CCCCC3)C1=C[C@H](C(C)C)O[C@@H]2C1CC1 | x | -1.6 | x | x | x | x
O=C(COc1c(Br)cc(Br)c2cccnc12)Nc1ccccc1F | 10.8 | 13.7 | 2.3 | 3.7 | 26.6 | 30.3*
CCCCCc1ccc(OCCC[n+]2ccccc2)c(CCCCC)c1 | 3.1 | 23.3 | 1.6 | 10.8 | 14.7 | 2.9
CCOc1ccc(-n2cc(-c3ccccc3)c3c(SC(C)C(=O)OC)ncnc32)cc1 (stereo not drawn) | -0.6 | -13.0 | -1.4 | -2.7 | -18.1 | 30.3*
O=C(NC1CCCC1)C1CCN(S(=O)(=O)c2ccc3[nH]c(=O)oc3c2)CC1 | x | 3.4 | x | x | x | x
CCOC(=O)c1c(NC(=O)Cc2ccccc2)sc2c1CC(C)(C)NC2(C)C | 6.0 | -2.6 | -2.6 | -1.1 | -9.6 | 31.9*
C=CCNC(=S)Nc1sc2c(c1C(N)=O)CCCC2 | x | 8.1 | x | x | x | 2.6
COc1cccc(C(=O)OCC(=O)Nc2ccc3c(c2)OCCO3)c1 | 14.5 | 0.9 | 8.7 | 76.3* | 3.0 | 27.6*
SMILES | PAFAH1B3 inh | ABHD4 inh | PAFAH1B2 FP inh | PAFAH2 inh | HTRA1 inh | pPAFAH inh
COc1cccc(N2CCN(C(=O)CCNS(=O)(=O)c3ccc(F)c(F)c3)CC2)c1 | 2.3 | -0.9 | -1.1 | 5.3 | -10.5 | 28.5*
Cc1ccc(C(=O)NCC2(c3ccccc3)CCCC2)cc1 | 5.3 | -7.0 | 91.9* | 4.3 | -15.8 | 14.8
COC(=O)[C@H](CC(C)C)N(Cc1cn(CC2CCCCC2)nn1)S(=O)(=O)c1ccccc1Br | x | 7.6 | x | x | x | x
COc1ccc(NS(=O)(=O)c2cccc(C(=O)NN=Cc3ccc(OC)cc3OC)c2)cc1 | 15.0 | -41.8 | 5.6 | -10.1 | -27.3 | 14.8
C=CCN1C(=O)[C@H](CC(=O)NCc2ccc(C)o2)[C@@]2(C(=O)OCC)CCCC=C12 | x | 3.9 | x | x | x | x
COc1ccc(C(C(=O)N(C)C2CCCC2)N(Cc2ccc(F)cc2)C(=O)c2csc(-c3ccccc3)n2)cc1OC (stereo not drawn) | x | -1.4 | x | x | x | x
COc1ccc(N2CCN(C(=O)CCNS(=O)(=O)c3ccccc3)CC2)cc1 | -3.2 | -0.7 | -0.4 | 3.7 | -4.1 | 2.7
CC1OC23CCCCC2C(C#N)(C(=N)O3)C1(C#N)C#N (stereo not drawn) | 13.7 | 8.0 | 11.3 | 11.0 | 5.5 | 3.1
